Activity calls are given as the source filed them. The calls are words filed in the database; no cut-off is given here.

Here are results for two molecules from ChEMBL document CHEMBL1649091, “Flavonoids with an oligopolysulfated moiety: a new class of anticoagulant agents” (J Med Chem, 2011).

Data set [1] has as its target T1, Coagulation factor X/antithrombin III (Homo sapiens) (UniProt P01008+P00742). The data set is described as follows: Inhibition of human antithrombin 3/factor 10a assessed as 125 x 10^-6M CBS31.39 substrate hydrolysis at 1 x 10^-3M. In kind it is protein-complex assay.
Data set [2] is described as follows: Antiplatelet activity against collagen EPI-induced human platelet aggregation assessed as closure time at 6.25 x 10^-4M. In kind it is functional. In short, it runs like this:
(§1)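 Compound solution added to citrated human whole blood (125 µL into 1875 µL) to the final concentration stated, then run on a PFA-100 in collagen/ADP and collagen/epinephrine cartridges. Closure time is the time until platelets occlude the membrane aperture, in seconds. Mean ± SEM of three independent experiments.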

The test system of data set [3] is Mus musculus. As to the kind of experiment: Hepatotoxicity in mouse liver assessed as change in plasma GOT/GPT level at 150 umol/kg, ip. The class given is toxicity, organism-based. The settings on record: in vivo. A digest of the protocol:
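Male CD1 mice (30-35 g), compound in saline ip at 150 µmol/kg. Portal vein citrated blood taken at 30, 60 and 120 min. GOT and GPT (U/L) measured in platelet-poor plasma on an automated chemistry analyzer. Four independent experiments, mean ± SEM.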

Data set [4] has as its target Prothrombin (Homo sapiens) (UniProt P00734). As to the kind of experiment: Inhibition of human thrombin. In short, it runs like this:
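Direct thrombin assay without ATIII: compound in water in 50 mM Tris/HCl pH 8.3, 227 mM NaCl, 0.1% BSA, 10 min at 37 °C. Human thrombin (0.06 U/mL final) added for 10 min, then Chromozym TH (178 × 10^-6 M). Read at 405 nm every 12 s for 20 min. Percent inhibition from initial slope against water control. Duplicates on ≥3 days.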

For data set [5], the system named is Blood. As to the kind of experiment: Anticoagulant activity in human whole blood assessed as clotting time at 6.25 x 10^-4M by thromboelastography in presence of extrinsic activators. The class given is functional. In short, it runs like this: (§2)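 Citrated whole blood from healthy donors (1:9 citrate), run within 5 h on a ROTEM analyzer. Compound in saline diluted 1:16 into blood to the final concentration stated; saline control. Intrinsic (InTEM) or extrinsic (ExTEM) activator added. Clot monitored at 37 °C in an oscillating cup-and-pin system for up to 60 min, giving R, K, angle and MA.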

In data set [6] the test system is Blood. The data set is described as follows: Anticoagulant activity in human whole blood assessed as maximum amplitude at 6.25 x 10^-4M by thromboelastography in presence of intrinsic activators. The class given is functional. A digest of the protocol: as §2
Data set [7] in a line: Anticoagulant activity in human plasma assessed as concentration required to double prothrombin time. In kind it is functional. A digest of the protocol: (§3)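 Citrated pooled normal human plasma mixed 1:1 with compound in water (final 5 × 10-3 to 0.05 × 10^-3 M) and held 2 min at 37 °C. APTT: reagent added, 6 min at 37 °C, then 25 mmol/L CaCl2. PT: prewarmed PT reagent. TT: prewarmed thrombin (100 U/mL). Clotting read on a coagulometer, duplicate, three days (n = 6). Doubling concentration taken from linear regression of each concentration-response curve.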

Data set [8] has as its target Coagulation factor X (Homo sapiens) (UniProt P00742). The data set is described as follows: Inhibition of human factor 10a assessed as 125 x 10^-6M chromogenic TH substrate hydrolysis at 2 x 10^-3M. In short, it runs like this: (§4)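 Direct FXa test, with buffer in place of ATIII: compound in water in 50 mM Tris/HCl pH 8.3, 227 mM NaCl, 0.1% BSA, 10 min at 37 °C. Human FXa (0.5 U/mL final) added for 10 min, then CBS 31.39 (25 or 125 × 10^-6 M). Read at 405 nm every 12 s for 20 min. Percent inhibition from initial slope against water control, Michaelis-Menten fit.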

The target of data set [9] is T1, Coagulation factor X/antithrombin III (Homo sapiens). The data set is described as follows: Inhibition of human antithrombin 3/factor 10a assessed as 25 x 10^-6M CBS31.39 substrate hydrolysis at 2 x 10^-3M. In kind it is protein-complex assay.
The test system of data set [10] is Blood. As to the kind of experiment: Anticoagulant activity in human whole blood assessed as clotting formation time at 6.25 x 10^-4M by thromboelastography in presence of intrinsic activators. In kind it is functional. A digest of the protocol:
as §2

Data set [11] concerns the target T1, Coagulation factor X/antithrombin III (Homo sapiens). As to the kind of experiment: Inhibition of human antithrombin 3/factor 10a assessed as 25 x 10^-6M CBS31.39 substrate hydrolysis at 0.5 x 10^-3M. The class given is protein-complex assay.
Data set [12] relates to Blood. The data set is described as follows: Anticoagulant activity in human whole blood assessed as clotting formation time at 6.25 x 10^-4M by thromboelastography in presence of extrinsic activators. The class given is functional. A digest of the protocol:
as §2

The nature of data set [13]: Anticoagulant activity in human plasma assessed as concentration required to double activated partial prothrombin time. In kind it is functional. In short, it runs like this:
as §3

The target of data set [14] is T1, Coagulation factor X/antithrombin III (Homo sapiens). As to the kind of experiment: Inhibition of human antithrombin 3/factor 10a assessed as 25 x 10^-6M CBS31.39 substrate hydrolysis at 1 x 10^-3M. The class given is protein-complex assay.
Data set [15] has as its system Blood. The data set is described as follows: Anticoagulant activity in human whole blood assessed as alpha angle at 6.25 x 10^-4M by thromboelastography in presence of extrinsic activators. The class given is functional. In short, it runs like this: as §2
Data set [16] has as its target T1, Coagulation factor X/antithrombin III (Homo sapiens). As to the kind of experiment: Inhibition of human antithrombin 3/factor 10a assessed as 125 x 10^-6M CBS31.39 substrate hydrolysis at 0.5 x 10^-3M. The class given is protein-complex assay.
For data set [17], the target named is Coagulation factor X (Homo sapiens) (UniProt P00742). As to the kind of experiment: Inhibition of human factor 10a assessed as 125 x 10^-6M chromogenic TH substrate hydrolysis at 0.5 x 10^-3M. In short, it runs like this:
as §4

Data set [18] in a line: Anticoagulant activity in human plasma assessed as concentration required to double thrombin time. In kind it is functional. In short, it runs like this: as §3
Data set [19] deals with Coagulation factor X (Homo sapiens) (UniProt P00742). The data set is described as follows: Inhibition of human factor 10a assessed as 25 x 10^-6M chromogenic TH substrate hydrolysis at 1 x 10^-3M. In short, it runs like this: as §4
The test system of data set [20] is Blood. As to the kind of experiment: Anticoagulant activity in human whole blood assessed as clotting time at 6.25 x 10^-4M by thromboelastography in presence of intrinsic activators. In kind it is functional. A digest of the protocol:
as §2

Data set [21] deals with Coagulation factor X (Homo sapiens) (UniProt P00742). The data set is described as follows: Inhibition of human factor 10a assessed as 25 x 10^-6M chromogenic TH substrate hydrolysis at 0.5 x 10^-3M. In short, it runs like this:
as §4

Data set [22] can be described thus: Stability of the compound in human plasma assessed as compound remaining after 3 hrs. The class given is ADME, cell-free. The settings on record: read-out: Activity. A digest of the protocol:
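Compound at 25 µM final in human plasma diluted 1:1 with PBS pH 7.4, shaken at 37 °C for 180 min. Time-zero and 180-min samples quenched with TBA buffer and cold acetonitrile, then centrifuged. Supernatant dried, redissolved and analysed by HPLC. Three independent samples per time point.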

Data set [23] is described as follows: Antiplatelet activity against collagen ADP-induced human platelet aggregation assessed as closure time at 6.25 x 10^-4M. In kind it is functional. In short, it runs like this:
as §1

Data set [24] concerns the target T1, Coagulation factor X/antithrombin III (Homo sapiens). The data set is described as follows: Inhibition of human antithrombin 3/factor 10a assessed as 125 x 10^-6M CBS31.39 substrate hydrolysis at 2 x 10^-3M. In kind it is protein-complex assay.
The test system of data set [25] is Blood. As to the kind of experiment: Anticoagulant activity in human whole blood assessed as alpha angle at 6.25 x 10^-4M by thromboelastography in presence of intrinsic activators. The class given is functional. In short, it runs like this: as §2
For data set [26], the system named is Blood. The data set is described as follows: Anticoagulant activity in human whole blood assessed as maximum amplitude at 6.25 x 10^-4M by thromboelastography in presence of extrinsic activators. In kind it is functional. In short, it runs like this:
as §2

The target in data set [27] is Coagulation factor X (Homo sapiens) (UniProt P00742). As to the kind of experiment: Inhibition of human factor 10a assessed as 125 x 10^-6M chromogenic TH substrate hydrolysis at 1 x 10^-3M. A digest of the protocol: as §4
Data set [28] deals with Mus musculus. The data set is described as follows: Anticoagulant activity in mouse assessed as increase in activated partial prothrombin time at 150 umol/kg, ip relative to control. In kind it is functional. A digest of the protocol:
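Adult male CD1 mice (30-35 g) given compound in saline ip at 150 µmol/kg, fasted on the day. Citrated portal vein blood taken at 30, 60 and 120 min. APTT measured in platelet-poor plasma. Expressed as ratio to saline-treated mice, mean ± SEM of three experiments.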

Data set [29] relates to Plasma. As to the kind of experiment: Anticoagulant activity in human plasma assessed as increase in prothrombin time at 0.5 x 10^-3M relative to control. In kind it is functional. In short, it runs like this:
(§5)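 Citrated pooled normal human plasma, 1:1 with compound in water (water control), held 2 min at 37 °C before coagulometer reading. APTT: reagent, 6 min at 37 °C, then 25 mmol/L CaCl2. PT: prewarmed reagent. TT: prewarmed 100 U/mL thrombin. Ratio is clotting time with compound over time with water. Duplicates repeated on three days (n = 6).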

Data set [30] deals with Plasma. The data set is described as follows: Anticoagulant activity in human plasma assessed as increase in thrombin time at 5 x 10^-3M relative to control. The class given is functional, cell-free. In short, it runs like this:
as §5

Data set [31] has as its system Plasma. The data set is described as follows: Anticoagulant activity in human plasma assessed as increase in activated partial prothrombin time at 0.5 x 10^-3M relative to control. The class given is functional. In short, it runs like this:
as §5

Data set [32] has as its system Plasma. As to the kind of experiment: Anticoagulant activity in human plasma assessed as increase in thrombin time at 0.5 x 10^-3M relative to control. The class given is functional, cell-free. A digest of the protocol:
as §5

Chain of Coagulation factor X (Homo sapiens) (P00742 41-179 limits assumed): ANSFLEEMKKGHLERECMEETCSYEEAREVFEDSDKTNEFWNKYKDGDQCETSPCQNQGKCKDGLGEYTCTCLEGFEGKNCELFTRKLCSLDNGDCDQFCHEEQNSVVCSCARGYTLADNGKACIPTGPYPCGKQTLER
Chain of Coagulation factor X (Homo sapiens) (P00742 235-488 limits assumed): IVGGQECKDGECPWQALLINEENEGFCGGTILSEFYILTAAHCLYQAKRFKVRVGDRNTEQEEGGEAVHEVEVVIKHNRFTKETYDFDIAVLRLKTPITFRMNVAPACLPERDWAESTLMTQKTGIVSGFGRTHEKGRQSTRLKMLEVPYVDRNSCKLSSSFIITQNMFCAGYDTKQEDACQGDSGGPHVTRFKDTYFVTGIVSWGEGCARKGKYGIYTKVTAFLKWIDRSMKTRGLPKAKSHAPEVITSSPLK

Consider `COc1ccc(-c2cc(=O)c3c(O)cc(O[C@@H]4O[C@H](CO[C@@H]5O[C@@H](C)[C@H](OS(=O)(=O)O)[C@@H](OS(=O)(=O)O)[C@H]5OS(=O)(=O)O)[C@@H](OS(=O)(=O)O)[C@H](OS(=O)(=O)O)[C@H]4OS(=O)(=O)O)cc3o2)cc1O`, for which the inhibition in data set [1] was determined as 38.7%; in data set [8], 23.4%; in data set [9], 43.7%; in data set [14], 22.6%; in data set [16] it was 28.9%; in data set [24], 50.7%. The Time is recorded as 171 s in data set [2]; 49 s with Blood [5]; 229 s with Blood [10]; 150 s in the data set with Blood [12]; 267 s in the data set on Blood [20]; 162 s in data set [23]. The Activity result was “Non-toxic” in the data set with Mus musculus [3]; 45 mm in the data set on Blood [6]; 68 degree in the data set with Blood [15]; greater than 5000 µM in data set [18]; 57 degree in the data set on Blood [25]; 54 mm in the data set on Blood [26]. Besides, the inhibition entry in data set [4], in [11], in data set [17], in [19], in data set [21] and in data set [27] was “inactive” each time. In addition, the 2PT in [7] is 2230 µM. Moreover, the 2aPTT in data set [13] came out at 435 µM. Besides, the remaining at 3 h in data set [22] is 95%. For the same molecule, in the data set on Mus musculus [28], the “fold change (FC)” value was determined as 1.5.

`COc1ccc(-c2cc(=O)c3c(O)cc(OS(=O)(=O)O)cc3o2)cc1OS(=O)(=O)O`: the “fold change (FC)” value is recorded as 1.1 in the data set with Plasma [29] and 1.65 with Plasma [31]. Besides, the outcome in the data set with Plasma [30] and in the data set with Plasma [32] was inactive.

As a reminder, the inhibition is the change of the read-out against control, counted positive when it falls.
